From ChEMBL document CHEMBL4513216, “Probing the Open Global Health Chemical Diversity Library for Multistage-Active Starting Points for Next-Generation Antimalarials” (ACS Infect Dis, 2020)

Assay: Toxicity liver stage against HepG2, at 10uM
Assay type: cell-based
Design: test concentration 10 uM, cell line HepG2-A16-CD81EGFP
Conditions: human, HepG2-A16-CD81EGFP cells; read-out: INHIBITION
Summary of the method: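 Uninfected HepG2-A16-CD81EGFP cells, 3 × 10^3 per well, 1536-well, plated on prespotted compound at 10 μM final, parasite-free screening media added to match infected plates; puromycin 10 μM positive, DMSO 0.5% negative; run in parallel with 48 h PbLuc assay at 37 °C, 5% CO2; viability by CellTiter-Glo luminescence, normalized to controls.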

Structure (SMILES)	cytotoxicity at 10 µM
COC1CCCN(Cc2nc(Cc3ccccc3F)no2)C1 (configuration not stated)	-4.23%
c1cncc(-c2c[nH]c([C@@H]3COCCN3Cc3ccncc3)n2)c1	3.25%
Cn1cncc1-c1nnc([C@H]2CCN(Cc3ccc(F)c(F)c3)C2)o1	3.04%
O=S(=O)(NC[C@H]1C[C@@H]2CCN1C[C@@H]2CN1CCOCC1)c1ccccc1	1.82%
COC1CN(C(=O)CC2CCCC2)CCC(=O)N(C)c2ccccc21 (configuration not stated)	-32.8%
Cn1ccc2ccc(C(=O)NC3CCOC(C)(C)C3)cc21 (configuration not stated)	3.13%
COC(=O)CC(C1=Cc2ccccc2OC1)c1oc(C)cc(=O)c1O (configuration not stated)	-8.51%
CCS(=O)(=O)c1nnc([C@@H](N)Cc2ccccc2)o1	6.99%
CCCSc1nn(CCCN(C)C)c2nc3sc(C)c(CC)c3c(=O)n12	-3.63%
CN1CCN(C(=O)c2cc3sccc3n2Cc2ccccc2Cl)CC1	2.3%
COCCSc1ccc(-n2cccn2)nn1	-24.6%
O=c1ccc2c([nH]1)CCC(NCc1ccncc1)C2 (configuration not stated)	-6.22%
CC(C)COCC1CN(Cc2ccco2)Cc2ncn(C)c21 (configuration not stated)	4.24%
O=C(c1cnccn1)N1CCN(Cc2cccnc2)c2ncccc2C1	-1.52%
COc1ccccc1C1CC(=O)Nc2c1c(=O)[nH]n2C1CCCC1 (configuration not stated)	-3.85%
CC(=O)N1[C@@H](C(=O)NCC2CC2)C[C@@H]2CN(Cc3ccco3)C[C@@H]21	4.22%
CCCc1nc(N2CCCCC2)c2c(n1)c(C)nn2CC	7.46%
CCCC1c2cccn2CCN1C(=O)Cn1cnc2sc(C)cc2c1=O (configuration not stated)	-0.35%
Cc1ncc(CNC(=O)Cc2cccs2)c(C2CCCN2C)n1 (configuration not stated)	-0.279%
COC(=O)C(C)CN(C)S(=O)(=O)c1c(Br)cc2[nH]c(=O)oc2c1Cl (configuration not stated)	8.73%
C[S+]([O-])c1cccc(NC(=O)N[C@H](CCO)c2ccccc2)c1 (some centres not stated)	-3.13%
CC1c2cc(F)ccc2CCN1CCS(=O)(=O)C(C)C (configuration not stated)	2.72%
Cc1cc(C)c(C(=O)N(C)CCN(C)C(=O)OC(C)(C)C)[nH]1	3.87%

Structure (SMILES)	cytotoxicity at 10 µM
CC(CNC(=O)N(C)Cc1ccco1)N1CCc2sccc2C1 (configuration not stated)	-13.7%
CC(C)OC(=O)CC(NC(=O)CCn1cccn1)c1ccccc1 (configuration not stated)	-12.2%
CCCS(=O)(=O)N1CCN(CCCO)CC1	5.96%
Cc1cn2nc(N(C)C3CCCN(c4cccnn4)C3)sc2n1 (configuration not stated)	4.29%
COc1cc(C)c(S(=O)(=O)CC(=O)N(C)C(C)C)cc1OC	4.02%
CC(C)c1nc(NC(=O)CCCn2cccc2)n(C)n1	-7.71%
COc1ccc(OCCN(C)S(=O)(=O)c2cnn(C)c2)cc1	-2.82%
Cc1ccc(N(CC(=O)N2CCCCC2)C(=O)C2COCCO2)cc1 (configuration not stated)	13.6%
Cn1cccc1C(=O)NC(C)(C(N)=O)c1cccc(Cl)c1 (configuration not stated)	4.07%
CC(=O)N(C)C1CCN(C(=O)NCC(C)Cc2cccs2)CC1 (configuration not stated)	-1.99%
CCN1CCCC(CNC(=O)CCc2ccc(OC)c(F)c2)C1 (configuration not stated)	-3.42%
Cc1ccccc1C(=O)NC1CCN(c2cnn(C)c2)C1=O (configuration not stated)	4.19%
c1csc(-c2nc(CN3CCCCC3Cn3cccn3)co2)c1 (configuration not stated)	3.22%
O=C1C(Sc2nnnn2C2CC2)CCN1c1ccccc1Cl (configuration not stated)	2.4%
CNC(=O)NC(=O)CCSCc1cc(F)cc2cccnc12	-5.31%
CCc1nc(C2CCCN2Cc2ncc(C)c(OC)c2C)no1 (configuration not stated)	3.3%
Cc1cc(CN2CCN(Cc3cnc4c(c3)c(C)nn4C)CC2)on1	-12.6%
c1csc(-c2nnc(CSCCN3CCOCC3)o2)c1	-5.77%
COCCCS(=O)(=O)N1CCN(C(=O)CO)CC1	-0.995%
Nc1cc2c(nn1)CCN(C(=O)c1csc(-c3ccco3)n1)C2	-2.79%
CC[C@@H](CO)Nc1nccc(-c2cnc3sc(C)cn3c2=O)n1	-14%
CC(C)(CN1CCOCC1)CN1CCC(Cc2cccc(CO)c2)C1 (configuration not stated)	-7.73%
CCOC(=O)c1n[nH]cc1CN1CCOC(Cc2ccc(OC)cc2)C1 (configuration not stated)	-0.734%

Structure (SMILES)	cytotoxicity at 10 µM
OCC1(Cc2cccc(Cl)c2)CCCN(c2ncccn2)C1 (configuration not stated)	0.668%
CC(C)n1ccnc1C1CCN(c2nccc(C(F)(F)F)n2)CC1	2.52%
CC1(c2ccccc2)CCC(=O)N(CCN2CCOC2=O)C1 (configuration not stated)	3.37%
CCc1nc(C)c(C(=O)N2CCNCC2C(=O)Nc2ccc(C)nc2)o1 (configuration not stated)	-4%
O=C(CCn1cc(Cl)cn1)N1CCN(CCOc2ccccc2)CC1	4.92%
COc1c(F)cccc1C(=O)NC(C)c1cnn(C)c1 (configuration not stated)	24.5%
c1cc(-c2nccn2CCc2nc3c(s2)CCC3)ccn1	6.15%
COc1cccc2c1OCCCN(Cc1c[nH]nc1C(=O)O)C2	6.5%
CN(CCc1ccccn1)C(=O)c1ccccc1F	-10.5%
CNc1ncc(C(=O)N2CC[C@@](O)(C3CCOCC3)[C@H](C)C2)cn1	4.56%
NC(=O)c1cnc2n1CCN(C(=O)c1ccc(-c3cc[nH]n3)cc1)C2	-2.79%
CC(=O)Nc1ccc2nc(CN(C)Cc3snnc3C)ccc2c1	-12.8%
Fc1cc(Cl)cnc1N1CCCC(c2nccn2CC2CC2)C1 (configuration not stated)	4.8%
O=C1CCc2ccccc2N1CCCn1cnnn1	3.92%
CC(C)c1nccn1CCCNC(=O)c1ccc(-c2ccncc2)nc1	-9.77%
COc1ccc(OC2CCN(C(=O)C(C)Cn3cccn3)CC2)cc1 (configuration not stated)	5.43%
CN1CCc2nc(N(C)C)nc(N3CCC(O)CC3)c2C1	-0.879%
Cc1ccccc1C(=O)N1CC[C@@H](N2CCC(O)CC2)[C@H](O)C1	2.94%
CCN(Cc1noc(CC(C)C)n1)Cc1ccccc1OCC(=O)O	-49%
COc1cccc(F)c1-c1c[nH]c(C)n1	-0.654%
Cc1nccn1Cc1nnc(C2CCCN(c3cnccn3)C2)n1C (configuration not stated)	2.73%
CC(C)c1nc(N2CCN3CCCC3C2)c2cnn(C)c2n1 (configuration not stated)	-11.9%
CCn1ncnc1C1CC(=O)NCc2nc3ccccn3c21 (configuration not stated)	-12.2%

Structure (SMILES)	cytotoxicity at 10 µM
CCn1nc(C)c(CCNC(=O)C2CCCN(C(=O)N(C)C)C2)c1C (configuration not stated)	0.874%
Cc1cnc(N2CCCC3(CCCN(C)C3)C2)nc1 (configuration not stated)	-11.8%
Cc1nccn1-c1cccc(C2CCCN(C3CCCCC3)C2)n1 (configuration not stated)	-2.65%
c1cnn(CC2CCCN2Cc2nc(C3CC3)no2)c1 (configuration not stated)	1.61%
CC(C)c1noc(CN2CCCN(Cc3cccs3)CC2)n1	-6.86%
NC(=O)C1CCN(C(=O)c2cccn2Cc2cccs2)C1 (configuration not stated)	-8.5%
Cc1csc(CNC(=O)N2CCN(Cc3cc(C)on3)CC2)n1	-5.49%
O=C(NCCn1cccn1)c1ccn(-c2cccc(F)c2)n1	-4.58%
Cc1cc(C)c(CNC(=O)CCC2CCCO2)c(=O)[nH]1 (configuration not stated)	5.1%
N#CC1(C(=O)N2CCCN(c3nccs3)CC2)CCCCC1	-5.83%
CCN(Cc1cccc(F)c1)Cn1nc(C)c2c(C)onc2c1=O	-3.54%
CSCc1ccc(C(=O)N2CCN(CC(C)O)CC2)cc1 (configuration not stated)	-6.23%
CCN(Cc1ccc2c(c1)OCCO2)C(=O)NCc1nncn1CC	-4.35%
Cc1nc(C2CCCN(C(=O)c3ccoc3)C2)no1 (configuration not stated)	-13.1%
CC(=O)Nc1nc(CN2CCOC(Cn3cncn3)C2)cs1 (configuration not stated)	-27.5%
Cc1cccc(C(=O)N2CCC(C(=O)c3cc(F)ccc3F)CC2)n1	-0.448%
O=C(CCc1cccs1)N1CCCC(N2CCNC2=O)C1 (configuration not stated)	-6.7%
Cc1ncc(C(=O)NC2CCc3nccn3C2)c(C(C)C)n1 (configuration not stated)	-2.31%
O=C(NCCC(=O)N1CCCc2ccccc21)c1ccc(F)cc1F	-10.1%
Cn1cc(C(=O)N2CCCC(n3cncn3)C2)ccc1=O (configuration not stated)	-5.03%
O=C(CCNC(=O)C1CCCC1)NCc1ccccc1Cn1cncn1	-5.63%
CCNc1cc2c(nn1)CCN(C(=O)Cc1c(C)noc1C)C2	-8.89%
CC(C)C(C(=O)N1CCCN(Cc2nccn2C)CC1)N1CCCC1 (configuration not stated)	-13%

Structure (SMILES)	cytotoxicity at 10 µM
Cn1cc(NC(=O)N2CCC(c3ccccc3)CC2)ccc1=O	-9.42%
Cc1ccc(NC2CCN(C(=O)c3cc[nH]n3)CC2)nn1	-15.2%
CS(=O)(=O)NCCCN1CCCC1Cc1ccccc1 (configuration not stated)	-11.7%
CN(Cc1ccc(F)cc1)C(=O)CN1CCCC(Cn2cncn2)C1 (configuration not stated)	-14.8%
c1csc(-c2nc(CN3CCn4c(nnc4C4CC4)C3)co2)c1	7.17%
Cc1ccc(NC2CCN(C(=O)c3cc(C(N)=O)cs3)CC2)nn1	2.94%
COc1c(C2CCCN2C(=O)c2ccc3cc[nH]c3c2)c(C)nn1C (configuration not stated)	-2.74%
CC(CNCc1ccc(Cl)cc1)Oc1ccccn1 (configuration not stated)	5.01%
CNc1nc(C2CCCN2C(C)=O)nc2c1CN(CCO)CC2 (configuration not stated)	2.69%
CCCS(=O)(=O)N1CCOC2(CCCN(c3ccccn3)C2)C1 (configuration not stated)	4.23%
COCC1CN(C(=O)COc2ccccc2)Cc2cn(C)nc21 (configuration not stated)	0.55%
Cc1nc(CO[C@@H]2CN(Cc3cccnc3)[C@@H]3COC[C@@H]32)cs1	5.05%
Cc1ccc(CN2CCC3(CC2)COCCN3S(C)(=O)=O)o1	8.86%
CCN1CCC(CNCc2c[nH]nc2C(C)(C)C)C1 (configuration not stated)	-7.77%
CN(C)S(=O)(=O)N1C[C@@H]2COC[C@]2(COc2ccccn2)C1	0.705%
Cc1ccc(CN2CCOC3(COCCN(S(C)(=O)=O)C3)C2)s1 (configuration not stated)	10.8%
Cc1ccsc1C(=O)N1Cc2ncn(C)c2C(COCC2CC2)C1 (configuration not stated)	6.76%
CN(C)CCOCC1CN(Cc2ccsc2)Cc2ccnn2C1 (configuration not stated)	3.01%
O=c1[nH][nH]c2cn(-c3ccc(Cl)cc3)c(=O)n12	6.45%
CC1=C(C#N)C(=O)NC(=O)/C1=C\c1c(C)[nH]n(-c2ccc(Cl)cc2)c1=O	-8.94%
